Sampled rows, rich in hits. Any-hit rate of the full collection: about 3.1%.
KCNK3 block = human KCNK3 channel inhibitors, primary screen, CHO cells, FluxOR thallium flux, B-score; Potassium channel subfamily K member 3 (Homo sapiens), O14649; FluxOR fluorescence; hits give low values; B-score at 10 µM; hit rate 0.84% among 340,000;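 active = B-score under library mean minus 4 SD, starting fluorescence ratio at most library mean plus 5 SD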;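 note: more negative B-score means stronger inhibition of thallium flux through KCNK3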
Target sequence (O14649 whole entry, looked up): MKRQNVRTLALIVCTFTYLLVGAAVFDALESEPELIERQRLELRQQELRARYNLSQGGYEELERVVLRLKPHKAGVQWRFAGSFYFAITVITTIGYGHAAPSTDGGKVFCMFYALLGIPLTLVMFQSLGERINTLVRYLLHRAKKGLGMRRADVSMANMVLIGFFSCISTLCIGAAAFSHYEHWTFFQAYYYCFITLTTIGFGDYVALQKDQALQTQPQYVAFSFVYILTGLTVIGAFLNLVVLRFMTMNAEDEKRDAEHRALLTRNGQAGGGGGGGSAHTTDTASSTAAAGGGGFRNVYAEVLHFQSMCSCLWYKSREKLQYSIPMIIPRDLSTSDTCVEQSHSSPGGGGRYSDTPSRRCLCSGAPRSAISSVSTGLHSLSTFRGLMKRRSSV
KCNK9 block = KCNK9 potassium channel inhibitors, primary screen, HEK293 cells, thallium flux; Potassium channel subfamily K member 9 (Homo sapiens), Q9NPC2; FluxOR thallium flux fluorescence; hits give low values; B-score at 10 µM; hit rate 1.2% among 310,000; AID 488922, 2010;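 active = ratio B-score over 3 SD below the library mean, with starting fluorescence within 5 SD of its mean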;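 note: negative B-score means less thallium flux so channel inhibition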
KCNQ1 pot = potentiators or activators of KCNQ1 channel, primary screen, cell-based, thallium flux, high-throughput | B-score at 10 µM | CHO-K1 KCNQ1, thallium flux FluxOR fluorescence; hits give high values | hit rate 0.35% among 310,000 | Potassium voltage-gated channel subfamily KQT member 1 (Homo sapiens), P51787 | AID 2648, 2010;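 active = fluorescence ratio B-score, a plate-corrected score, at least three library SD, with initial intensity B-score within 5 SD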
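assay system = CHO-K1 cells stably expressing KCNQ1 | medium = assay buffer, equal DMSO in all wells | timing = 37 °C overnight plating, 90-min dark dye load, 20-min compound pretreatment | measured by = kinetic FluxOR thallium fluorescence, 10-s 1-Hz baseline, 110-s post-stimulus read | measure = fluorescence change relative to baseline, converted to B score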
hERG rescue = hERG rescue from dofetilide block, primary screen, cell-based, CHO-hERG, FluxOR thallium flux, dofetilide IC70. Voltage-gated inwardly rectifying potassium channel KCNH2 (Homo sapiens), Q12809. dofetilide IC70 present. activation (rescue from dofetilide block), less the hit threshold, % at 10 µM. hit rate 0.51% among 310,000. AID 1511, 2009;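 active = activation above the mean of controls blocked by dofetilide plus 5 SD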;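 note: thallium influx through hERG after potassium depolarization seen as dye fluorescence rise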
KCNQ1 inh = inhibitors of human KCNQ1 channel, primary screen, cell-based, thallium flux, high-throughput. Potassium voltage-gated channel subfamily KQT member 1 (Homo sapiens), P51787. CHO-K1 KCNQ1, FluxOR thallium flux fluorescence; hits give high values. B-score at 10 µM. hit rate 1.3% among 310,000;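 active = compounds whose thallium flux B-score, printed positive for inhibition, exceeds three library SD while starting fluorescence stays within three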;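 note: channel opened by potassium depolarization with thallium stimulus after 20 min compound exposure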
Starred values were filed as active, the others as inactive; i = inactive; / = no result given.

SMILES	KCNK3 block	KCNK9 block	KCNQ1 pot	hERG rescue	KCNQ1 inh
Cc1ccc(-c2nc3ccccc3o2)cc1NC(=O)Cc1cccs1	i	i	i	-6	i
CCCCC1CCc2[nH]nc(C(=O)O)c2C1 (configuration not stated)	i	/	/	/	/
O=C(CCN1CCc2ccccc2C(c2ccccc2)C1)c1ccc2c(c1)OCCO2 (configuration not stated)	i	i	i	-31	11*
COc1ccc(CN(CCC(c2ccc(F)cc2)C2CCOC(C)(C)C2)C(=O)c2ccco2)cc1 (configuration not stated)	i	-11*	i	-26	i
S=c1[nH]nc(C2CCCCC2)n1/N=C/c1ccc(Br)s1	i	i	i	-14	i
Cn1nc(OC(=O)Nc2ccc(Cl)cc2)cc1C(F)(F)F	/	i	i	-14	8*
O=c1ccccn1CCOc1ccccc1Cl	i	i	i	5.3*	i
COc1ccc(CCN(C)Cc2nc(Cc3ccc(OC)c(OC)c3)no2)cc1OC	i	i	i	-13	i
COc1ccc(NC(=S)Nc2ccccn2)c(OC)c1	i	i	i	5.2*	i
O=C(COC(=O)c1ccc(F)c([N+](=O)[O-])c1)NC(=O)NCc1ccccc1	i	/	/	/	/
CCC(C)NC(=O)c1ccccc1NC(=O)/C(=C/c1ccc(OC)cc1)c1ccccc1 (configuration not stated)	i	i	i	-14	7*
CNC(=O)c1ccccc1NC(=O)c1ccc(C)c(S(=O)(=O)N2CCCCC2)c1	i	i	i	8.7*	i
Cc1nc(=S)c2ccccc2[nH]1	i	i	i	-4	i
COc1ccc(NC2CCCN(C(=O)CCN3CCOCC3)C2)cc1 (configuration not stated)	i	i	i	-8	i
COc1ccc(OC)c(-c2csc(NC(=O)CN3C(=O)NC4(CCCC4)C3=O)n2)c1	i	i	i	-6	i
Cn1ncc(Cl)c1C(=O)N1CCN(c2ccccc2)CC1	i	i	i	-16	i
N#C/C(=C\c1ccc(O)c(O)c1)C(=O)Nc1cccc2ncccc12	i	i	i	-13	i
CCCC[C@H](CN(N=O)[C@@H](Cc1ccccc1)CN(C)N=O)N(CCc1ccccc1)N=O	i	i	i	-5	6*
CC1CC2=C(NC(=S)NC2c2ccccc2F)/C(=C/c2ccccc2F)C1 (configuration not stated)	i	i	i	-11	6*
O=C(CSc1nnc(SCc2ccccc2)s1)N/N=C/C=C/c1ccccc1[N+](=O)[O-]	i	-7.8*	i	-13	i
CN(C)S(=O)(=O)N(CC(=O)N(Cc1ccccc1)Cc1ccccc1)c1ccccc1	i	i	i	-17	i
Cc1cc(/C=N/n2c(COc3ccccc3C)nc3ccccc3c2=O)c(O)c([N+](=O)[O-])c1	i	i	i	-17	14*
Cn1c(=O)c(Nc2ccc(Cl)cc2)c2c3c(cccc31)C(=O)c1ccccc1-2	/	i	i	-8	9*
CCN1C=C(Cc2cccs2)C2=C(C1)C(c1cccs1)C(C#N)=C(N)O2 (configuration not stated)	-9*	-7.4*	i	-24	i
COc1ccc(N2C(=O)c3ccccc3NC2c2ccc(OC)c(COc3ccccn3)c2)cc1 (configuration not stated)	i	i	i	-15	i
CN(C)S(=O)(=O)c1ccc(C(=O)N2CCN(S(=O)(=O)c3cccs3)CC2)cc1	i	i	i	-6	i
NNC(=O)c1ccc(CSc2n[nH]c(=O)[nH]c2=O)cc1	i	i	i	-10	i

Assay outcomes as filed in PubChem.
